Measurements: ChEMBL document CHEMBL1129508, “Betulinic acid derivatives: a new class of specific inhibitors of human immunodeficiency virus type 1 entry” (J Med Chem, 1996)
Blank lines part the entries; values can stand above or below the compound they belong to.

Key:
[1] = test system: CCRF-CEM; assay: (§1) Inhibitory activity against the HIV-1 in CEM cells; format: functional, cell-based; details: Homo sapiens
Procedure, shortened: (§2)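 HIV-1-induced cytopathicity in CEM 4 or MT-4 cell cultures was assessed by counting viable cells after MTT (3-(4,5-dimethylthiazol-2-yl)-2,5-diphenyltetrazolium bromide) staining. IC50 is the concentration that inhibits cytopathicity by 50%. For routine testing, the highest concentration was generally 3 µM, because solubility was limited above 10 µM.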

[2] = test system: CCRF-CEM; assay: Inhibitory Activity against the HIV-1 in CEM cells; format: functional, Homo sapiens; procedure, shortened: as §2
[3] = test system: CCRF-CEM; assay: Inhibitory activity against the HIV-1 in CEM cells; NA= Not active; format: functional, cell-based, Homo sapiens
Procedure, shortened: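 HIV-1-induced cytopathicity assay in CEM 4 cells. Viable cells were counted after MTT (3-(4,5-dimethylthiazol-2-yl)-2,5-diphenyltetrazolium bromide) staining. IC50 is the concentration that inhibits viral cytopathicity by 50%. For routine testing the top concentration was generally 3 µM, because solubility was limited above 10 µM.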

[4] = test system: CCRF-CEM; assay: as §1; format: functional, Homo sapiens; procedure, shortened: as §2
[5] = test system: CCRF-CEM; assay: Inhibitory activity against the HIV-1 in CEM cells at 1 uM concentration; format: functional; details: Homo sapiens
[6] = test system: MT4; assay: Inhibitory activity against the HIV-1 in MT-4 cells; format: functional, cell-based; details: Homo sapiens; procedure, shortened: as §2
[7] = test system: Human immunodeficiency virus 1; assay: Inhibitory activity tested against the HIV-1 in MT-4 cells; format: functional, organism-based; details: Human immunodeficiency virus 1, MT4; procedure, shortened: as §2

IC50 [1]: 5.5 µM
Structure (SMILES): C=C(C)[C@@H]1CC[C@]2(C(=O)NCCCC(=O)NCCCCCC(=O)O)CC[C@]3(C)[C@H](CCC4[C@@]5(C)CC[C@H](O)C(C)(C)[C@@H]5CC[C@]43C)[C@@H]12 (some centres undefined)

Structure (SMILES): C=C(C)[C@@H]1CC[C@]2(C(=O)NCCCCCCCCCCCCC(=O)O)CC[C@]3(C)[C@H](CCC4[C@@]5(C)CC[C@H](O)C(C)(C)[C@@H]5CC[C@]43C)[C@@H]12 (some centres undefined)
Inhibition [2]: 35%

Structure (SMILES): C=C(C)[C@@H]1CC[C@]2(C(=O)NCC(=O)NCCCCCCCC(=O)O)CC[C@]3(C)[C@H](CCC4[C@@]5(C)CC[C@H](O)C(C)(C)[C@@H]5CC[C@]43C)[C@@H]12 (some centres undefined)
Inhibition [2]: 30%

IC50 [1]: 4.5 µM
Structure (SMILES): C=C(C)[C@@H]1CC[C@]2(C(=O)NCCCCCCC(=O)NCCC(=O)O)CC[C@]3(C)[C@H](CCC4[C@@]5(C)CC[C@H](O)C(C)(C)[C@@H]5CC[C@]43C)[C@@H]12 (some centres undefined)

Structure (SMILES): C=C(C)[C@@H]1CC[C@]2(C(=O)NCCCC(=O)O)CC[C@]3(C)[C@H](CCC4[C@@]5(C)CC[C@H](O)C(C)(C)[C@@H]5CC[C@]43C)[C@@H]12 (some centres undefined)
IC50 [3]: Not Active

IC50 [3]: Not Active
Structure (SMILES): C=C(C)[C@@H]1CC[C@]2(C(=O)NCCC(=O)O)CC[C@]3(C)[C@H](CC[C@@H]4[C@@]5(C)CC[C@H](O)C(C)(C)[C@@H]5CC[C@]43C)[C@@H]12

Structure (SMILES): C=C(C)[C@@H]1CC[C@]2(C(=O)NCCC(=O)NCCCCCCC(=O)O)CC[C@]3(C)[C@H](CCC4[C@@]5(C)CC[C@H](O)C(C)(C)[C@@H]5CC[C@]43C)[C@@H]12 (some centres undefined)
Inhibition [4]: 20%

Structure (SMILES): C=C(C)[C@@H]1CC[C@]2(C(=O)NCC(=O)O)CC[C@]3(C)[C@H](CCC4[C@@]5(C)CC[C@H](O)C(C)(C)[C@@H]5CC[C@]43C)[C@@H]12 (some centres undefined)
IC50 [3]: Not Active

Structure (SMILES): C=C(C)[C@@H]1CC[C@]2(C(=O)NCCCCC(=O)O)CC[C@]3(C)[C@H](CC[C@@H]4[C@@]5(C)CC[C@H](O)C(C)(C)[C@@H]5CC[C@]43C)[C@@H]12
inhibition at 1 µM [5]: 46%

IC50 [1]: 2.3 µM
Structure (SMILES): C=C(C)[C@@H]1CC[C@]2(C(=O)NCCCCCC(=O)O)CC[C@]3(C)[C@H](CC[C@@H]4[C@@]5(C)CC[C@H](O)C(C)(C)[C@@H]5CC[C@]43C)[C@@H]12
IC50 [6]: 2.4 µM

IC50 [7]: 4.3 µM
IC50 [1]: 12 µM
Structure (SMILES): C=C(C)[C@@H]1CC[C@]2(C(=O)NCCCCCCC(=O)O)CC[C@]3(C)[C@H](CC[C@@H]4[C@@]5(C)CC[C@H](O)C(C)(C)[C@@H]5CC[C@]43C)[C@@H]12

Structure (SMILES): Cc1ccnc2c1NC(=O)c1cccnc1N2C1CC1 [NEVIRAPINE]
IC50 [1]: 0.084 µM
